Active and inactive are the calls of the source. The rule behind the calls is not given here.
Key:
[1] = target: T1, Alpha-2C adrenergic receptor (Homo sapiens) (UniProt P18825); experiment: Agonist activity at human Alpha-2C adrenoceptor expressed in CHO cells assessed as induction of extracellular acidification by microphysiometry relative to (-)noradrenaline; assay type: functional, cell-based
T1 sequence (whole entry): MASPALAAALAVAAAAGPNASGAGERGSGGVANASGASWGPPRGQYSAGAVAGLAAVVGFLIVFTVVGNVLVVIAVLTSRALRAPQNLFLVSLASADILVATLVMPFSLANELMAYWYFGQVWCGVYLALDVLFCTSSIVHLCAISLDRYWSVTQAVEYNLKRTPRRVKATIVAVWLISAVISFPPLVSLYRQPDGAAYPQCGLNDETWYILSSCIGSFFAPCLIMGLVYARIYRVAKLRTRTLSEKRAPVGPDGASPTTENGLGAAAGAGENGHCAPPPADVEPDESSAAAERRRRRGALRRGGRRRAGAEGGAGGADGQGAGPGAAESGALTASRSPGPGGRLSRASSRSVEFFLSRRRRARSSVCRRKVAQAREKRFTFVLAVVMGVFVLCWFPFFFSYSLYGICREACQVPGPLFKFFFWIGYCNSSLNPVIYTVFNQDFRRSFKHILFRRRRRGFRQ
Method in brief: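 Cytosensor microphysiometry on CHO cells stably expressing one human α2-AR subtype, seeded at 3 × 10⁵ cells/cup and grown 24 h at 37 °C. Cells were perfused with bicarbonate-free DMEM and exposed to agonist for 4 min, with 30 min washes between exposures. The read-out is the change in acidification rate: peak after agonist minus the mean of three prior readings. […] Mean ± SEM, 3–6 experiments.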

[2] = target: T2, Alpha-2B adrenergic receptor (Homo sapiens) (UniProt P18089); conditions: CHO
T2 sequence (whole entry): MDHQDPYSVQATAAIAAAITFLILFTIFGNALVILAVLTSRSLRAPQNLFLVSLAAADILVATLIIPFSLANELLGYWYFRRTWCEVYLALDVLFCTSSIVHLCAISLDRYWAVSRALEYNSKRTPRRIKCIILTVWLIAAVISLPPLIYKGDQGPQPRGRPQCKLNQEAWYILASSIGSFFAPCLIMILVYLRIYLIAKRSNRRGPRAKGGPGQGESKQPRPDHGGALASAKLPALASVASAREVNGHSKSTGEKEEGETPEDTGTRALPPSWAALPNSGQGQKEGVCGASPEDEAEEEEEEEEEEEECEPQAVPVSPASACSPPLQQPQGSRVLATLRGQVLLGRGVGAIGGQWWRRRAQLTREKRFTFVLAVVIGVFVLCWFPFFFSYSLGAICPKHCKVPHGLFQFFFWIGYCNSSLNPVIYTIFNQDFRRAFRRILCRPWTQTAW

[3] = target: T3, Alpha-2A adrenergic receptor (Homo sapiens, UniProt P08913); experiment: Displacement of [3H]RX821002 from human alpha2A adrenoceptor expressed in CHO cells; assay type: cell-based
T3 sequence (P08913 whole entry): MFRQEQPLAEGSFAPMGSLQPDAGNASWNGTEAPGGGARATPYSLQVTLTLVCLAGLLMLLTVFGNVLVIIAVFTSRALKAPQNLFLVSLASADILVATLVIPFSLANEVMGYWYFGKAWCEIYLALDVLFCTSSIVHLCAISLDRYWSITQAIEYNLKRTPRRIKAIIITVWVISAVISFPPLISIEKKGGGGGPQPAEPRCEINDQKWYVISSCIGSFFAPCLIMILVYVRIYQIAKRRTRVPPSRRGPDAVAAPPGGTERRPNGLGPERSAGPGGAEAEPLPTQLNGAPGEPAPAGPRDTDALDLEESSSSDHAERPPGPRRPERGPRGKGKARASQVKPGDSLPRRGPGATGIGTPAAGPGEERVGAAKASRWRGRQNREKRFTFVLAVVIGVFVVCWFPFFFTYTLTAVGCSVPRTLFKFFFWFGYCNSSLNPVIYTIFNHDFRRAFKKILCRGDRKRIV
Method in brief: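 Crude membranes from CHO cells expressing human α2A-AR were incubated in Tris-Mg buffer (50 mM Tris-HCl, 0.5 mM MgCl₂, pH 7.5). Ki came from one- or two-site nonlinear regression and is given as pKi.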

[4] = target: T3, Alpha-2A adrenergic receptor; experiment: Agonist activity at human alpha2A adrenoceptor expressed in CHO cells assessed as induction of extracellular acidification by microphysiometry; assay type: functional, cell-based
Method in brief: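 CHO cells stably expressing human α2A-AR were seeded at 3 × 10⁵ cells/cup and held 24 h at 37 °C under 5% CO₂. They were then perfused at 100 μL/min with bicarbonate-free DMEM containing glutamine and NaCl. Agonist exposure lasted 4 min, with 30 min washes between exposures.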

[5] = target: T4, Alpha-2B adrenergic receptor (Homo sapiens, UniProt P18089); experiment: Displacement of [3H]RX821002 from human alpha2B adrenoceptor expressed in CHO cells; assay type: cell-based
T4 sequence (P18089 whole entry): T2 sequence (whole entry)
Method in brief: (§1)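 Buffer was Tris-Mg (50 mM Tris-HCl, 0.5 mM MgCl2, pH 7.5), competitor 10^-9 to 10^-4 M, 30 min at room temperature. Bound ligand was filtered and counted. Ki by nonlinear one- or two-site fit, reported as pKi.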

[6] = target: T5, Alpha-2C adrenergic receptor (Homo sapiens, UniProt P18825); experiment: Displacement of [3H]RX821002 from human Alpha-2C adrenoceptor expressed in CHO cells; assay type: cell-based; method in brief: as §1
T5 sequence (P18825 whole entry): T1 sequence (whole entry)

[7] = target: T5, Alpha-2C adrenergic receptor; experiment: Agonist activity at human Alpha-2C adrenoceptor expressed in CHO cells assessed as induction of extracellular acidification by microphysiometry; assay type: functional, cell-based
Method in brief: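 Cytosensor microphysiometry on CHO cells stably expressing one human α2-AR subtype, seeded at 3 × 10⁵ cells/cup and grown 24 h at 37 °C. Cells were perfused with bicarbonate-free DMEM and exposed to agonist for 4 min, with 30 min washes between exposures. The read-out is the change in acidification rate: peak after agonist minus the mean of three prior readings. Mean ± SEM, 3–6 experiments.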

[8] = target: T6, Alpha-2A adrenergic receptor (Homo sapiens) (UniProt P08913); experiment: Antagonist activity at human alpha2A adrenoceptor expressed in CHO cells assessed as effect on agonist-induced extracellular acidification by microphysiometry; assay type: functional, cell-based
T6 sequence (whole entry): T3 sequence (P08913 whole entry)
Method in brief: (§2)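 CHO cells stably expressing one human α2-AR subtype were run on the Cytosensor microphysiometer with bicarbonate-free DMEM perfusion. […] Kb = M/(concentration ratio − 1), where the ratio is EC50 with antagonist over EC50 without. Reported as pKb, mean ± SEM of 3–6 experiments.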

[9] = target: T4, Alpha-2B adrenergic receptor; experiment: Agonist activity at human alpha2B adrenoceptor expressed in CHO cells assessed as induction of extracellular acidification by microphysiometry
Mus musculus [10] = experiment: Enhancement of morphine-induced analgesic effect in CD1 mouse at 0.05 mg/kg, ip administered 15 mins before morphine dosing measured 30 to 240 mins post morphine challenge by radiant heat tail flick test; assay type: functional, organism-based; design: dose 0.05 mg/kg
Method in brief: (§3)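 Male CD-1 mice (25–35 g) received test agent 0.05 mg/kg ip or vehicle 15 min before morphine 5 mg/kg sc. Radiant-heat tail-flick to the lower third of the tail; baseline latency (2–3 s) is the mean of two trials. Latencies were read at 30, 60, 90, 120 and 240 min and expressed as %MPE. 7–8 mice per group, mean ± SEM.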

Mus musculus [11] = experiment: Analgesic effect in CD1 mouse at 0.05 mg/kg, ip by radiant heat tail flick test; assay type: functional, organism-based; design: dose 0.05 mg/kg; method in brief: as §3
[12] = target: T2, Alpha-2B adrenergic receptor (Homo sapiens); experiment: Antagonist activity at human alpha2B adrenoceptor expressed in CHO cells assessed as effect on agonist-induced extracellular acidification by microphysiometry; assay type: functional, cell-based; method in brief: as §2
Mus musculus [13] = experiment: Enhancement of morphine-induced analgesic effect in CD1 mouse at 0.05 mg/kg, ip administered 15 mins before morphine dosing measured 30 to 240 mins post morphine challenge in presence of Alpha-2C adrenergic receptor antagonist yohimbine by radiant heat tail flick test; assay type: functional, organism-based; design: dose 0.05 mg/kg
Method in brief: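 Male CD-1 mice got yohimbine 1.250 mg/kg ip 15 min before test agent (0.05 mg/kg ip). Test agent was given 15 min before morphine 5 mg/kg sc. Radiant-heat tail-flick latency was read 30–240 min after morphine and expressed as %MPE.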

Mus musculus [14] = experiment: Reduction in morphine tolerance acquisition in CD1 mouse assessed as morphine analgesic effect incidence at 0.05 mg/kg, ip administered as single dose 15 mins before last morphine dosing on test day post morphine challenge by radiant heat tail flick test; assay type: functional
Method in brief: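 Tolerance was induced in male CD-1 mice with morphine 10 mg/kg sc twice daily at 12 h intervals for 5 days. On day 5, test agent 0.05 mg/kg ip was given once, 15 min before the last morphine injection. Tail-flick antinociception was read 30 min after that injection and expressed as %MPE, with day 1 vs day 5 compared.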

Mus musculus [15] = experiment: Reduction in morphine dependence expression in CD1 mouse assessed as decrease in expression of naloxone-precipitated withdrawal syndrome at 0.05 mg/kg, ip administered as single dose […] on test day post morphine challenge […]; assay type: functional, organism-based; design: dose 0.05 mg/kg
Mus musculus [16] = experiment: Toxicity in CD1 mouse assessed as effect on sleep duration at 0.05 mg/kg, ip by pentobarbital sodium induced sleep time assay; assay type: organism-based; design: dose 0.05 mg/kg, route intraperitoneal; conditions: in vivo
Method in brief: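 Male CD-1 mice (n = 10 per group) were given test agent 0.05 mg/kg or vehicle, then sodium pentobarbital 50 mg/kg ip 15 min later. Sleep duration, the time from loss to regain of the righting reflex, was recorded in seconds. Mean ± SEM.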

Mus musculus [17] = experiment: Reduction in morphine tolerance acquisition in CD1 mouse assessed as morphine analgesic effect incidence at 0.05 mg/kg, ip bid administered 15 mins before last morphine dosing by radiant heat tail flick test; assay type: functional, organism-based; design: dose 0.05 mg/kg
Mus musculus [18] = experiment: Reduction in morphine dependence expression in CD1 mouse assessed as decrease in expression of naloxone-precipitated withdrawal syndrome at 0.05 mg/kg, ip bid administered 15 mins before last morphine dosing […]; assay type: functional, organism-based; design: dose 0.05 mg/kg
Method in brief: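 In male CD-1 mice, morphine 10 mg/kg sc was given twice daily at 12 h intervals for 6 days, with test agent 0.05 mg/kg ip 15 min before each morphine dose. Jumping was counted, and somatic signs were scored as the sum of rearing, forepaw tremor and teeth chatter. Blind observers; mean ± SEM.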

[19] = target: T1, Alpha-2C adrenergic receptor (Homo sapiens); experiment: Antagonist activity at human Alpha-2C adrenoceptor expressed in CHO cells assessed as effect on agonist-induced extracellular acidification by microphysiometry; assay type: functional, cell-based; method in brief: as §2

SMILES: CC(Oc1ccccc1-c1ccsc1)C1=NCCN1 (racemic)
- Intrinsic activity [1]: 0.85
- pEC50 [2]: inactive

SMILES: C[C@@H](Oc1ccccc1-c1ccsc1)C1=NCCN1
- Ki [3]: 166 nM
- EC50 [4]: 3160 nM
- Ki [5]: 708 nM
- Ki [6]: 316 nM
- EC50 [7]: 100 nM
- Intrinsic activity [1]: 0.7
- pEC50 [2]: inactive

SMILES: C[C@H](Oc1ccccc1-c1ccccc1)C1=NCCN1
- Intrinsic activity [1]: 0.9

SMILES: CC(Oc1ccccc1C1CC1)C1=NCCN1 (racemic)
- Ki [3]: 22.9 nM
- pKb [8]: 7
- Ki [5]: 309 nM
- EC50 [9]: 3160 nM
- Ki [6]: 79.4 nM
- EC50 [7]: 39.8 nM
- Intrinsic activity [1]: 0.9

SMILES: C[C@H](Oc1ccccc1C1CC1)C1=NCCN1
- Ki [3]: 20.9 nM
- pKb [8]: 7.7
- Ki [5]: 263 nM
- EC50 [9]: 3160 nM
- Ki [6]: 63.1 nM
- EC50 [7]: 35.5 nM
- Intrinsic activity [1]: 0.9
- Activity (Mus musculus [10]): Active
- Activity (Mus musculus [11]): inactive

SMILES: CC(Oc1ccccc1-c1cccc(O)c1)C1=NCCN1 (racemic)
- pKb [8]: 6.2
- Intrinsic activity [1]: 1.15

SMILES: CC(Oc1ccccc1-c1cccc([N+](=O)[O-])c1)C1=NCCN1 (racemic)
- pKb [8]: 6.8
- pKb [12]: 5.9
- Intrinsic activity [1]: 0.6

SMILES: C=CCc1ccccc1O[C@H](C)C1=NCCN1
- pKb [8]: 7.4
- Ki [5]: 562 nM
- Ki [6]: 178 nM
- EC50 [7]: 186 nM
- Intrinsic activity [1]: 0.5
- Activity (Mus musculus [10]): Active
- Activity (Mus musculus [11]): inactive
- Activity (Mus musculus [13]): inactive
- Activity (Mus musculus [14]): inactive
- Activity (Mus musculus [15]): Active
- Activity (Mus musculus [16]): Non-toxic
- Activity (Mus musculus [17]): Active
- Activity (Mus musculus [18]): Active
- pEC50 [2]: inactive

SMILES: CC(Oc1ccccc1)C1=NCCN1 (racemic)
- pKb [8]: 7.01
- pKb [12]: 6.2
- pKb [19]: 6.85

SMILES: C[C@H](Oc1ccccc1-c1ccsc1)C1=NCCN1
- Ki [3]: 44.7 nM
- EC50 [4]: 63.1 nM
- Ki [5]: 447 nM
- EC50 [9]: 1000 nM
- Ki [6]: 126 nM
- EC50 [7]: 6.31 nM
- Intrinsic activity [1]: 0.9

Source: ChEMBL document CHEMBL1275329, “Fruitful adrenergic α(2C)-agonism/α(2A)-antagonism combination to prevent and contrast morphine tolerance and dependence” (J Med Chem, 2010)
